Data published in ChEMBL document CHEMBL1135984, “Mechanism-based design of parasite-targeted artemisinin derivatives: synthesis and antimalarial activity of new diamine containing analogues” (J Med Chem, 2002).

What was measured:
Plasmodium falciparum [1] = assay: (§1) In vitro inhibitory concentration against chloroquine-resistant Plasmodium falciparum K1; type: functional, organism-based
In short: (§2)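 48 h growth assay in human erythrocytes (2% parasitemia, 0.5% haematocrit) in RPMI 1640 with 25 mM HEPES, 32 mM NaHCO3 and 10% human serum, under 3% O2/4% CO2/93% N2 at 37 °C. DMSO stocks diluted in medium; triplicates. 0.5 μCi [3H]-hypoxanthine added at 24 h, uptake counted 24 h later. IC50 by probit interpolation of log dose–response versus drug-free controls.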

Plasmodium falciparum [2] = assay: In vitro inhibitory concentration against chloroquine-sensitive Plasmodium falciparum HB3; type: functional, organism-based; in short: as §2
Mus musculus [3] = organism: Mus musculus; assay: 90% effective dose against Plasmodium yoelii in mice (Mus musculus); type: functional
Mus musculus [4] = organism: Mus musculus; assay: 50% effective dose against Plasmodium yoelii in mice (Mus musculus); type: functional
Mus musculus [5] = assay: 50% effective dose for antimalarial activity (in vivo) against Plasmodium berghei; type: functional
In short: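 Male Swiss albino mice, 18-22 g, infected ip with 10^7 P. berghei NS parasitized erythrocytes. Dosed ip or orally once daily for 4 days from the day of infection, in methanol/PBS/DMSO (2:5:3 v/v). Parasitemia read the day after the last dose. ED50 (50% suppression versus vehicle controls) taken from a plot of log dose against parasitemia.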

Plasmodium falciparum [6] = assay: as §1; type: functional, organism-based; in short: as §2; remark: listed apart in the source

CCCN(CCC)CC[C@H]1O[C@@H]2O[C@]3(C)CC[C@H]4[C@H](C)CC[C@@H]([C@H]1C)[C@@]24OO3
IC50 (Plasmodium falciparum [1]): 7.51 nM

C[C@H]1[C@@H](CCN2CCN(c3ccc(Cl)cc3)CC2)O[C@@H]2O[C@]3(C)CC[C@H]4[C@H](C)CC[C@@H]1[C@@]24OO3
IC50 (Plasmodium falciparum [1]): 8.16 nM

C[C@H]1[C@@H](OCc2ccc(CN3CCN(Cc4ccccc4)CC3)cc2)O[C@@H]2O[C@]3(C)CC[C@H]4[C@H](C)CC[C@@H]1[C@@]24OO3
IC50 (Plasmodium falciparum [2]): 1.8 nM
IC50 (Plasmodium falciparum [1]): 3.8 nM

C[C@H]1[C@@H](OCc2cccc(CN3CCN(c4cccc(C(F)(F)F)c4)CC3)c2)O[C@@H]2OC3(C)CCC4[C@H](C)CC[C@@H]1[C@]42OO3 (single isomer, unassigned)
IC50 (Plasmodium falciparum [1]): 22.5 nM

C[C@H]1[C@@H](OCc2cccc(CN3CCN(c4ccc([N+](=O)[O-])cc4)CC3)c2)O[C@@H]2OC3(C)CCC4[C@H](C)CC[C@@H]1[C@]42OO3 (single isomer, unassigned)
IC50 (Plasmodium falciparum [2]): 4.3 nM
IC50 (Plasmodium falciparum [1]): 4.3 nM

C[C@H]1[C@@H](OCc2cccc(CN3CCN(c4ccccc4)CC3)c2)O[C@@H]2OC3(C)CCC4[C@H](C)CC[C@@H]1[C@]42OO3 (single isomer, unassigned)
IC50 (Plasmodium falciparum [2]): 3.4 nM
IC50 (Plasmodium falciparum [1]): 6.6 nM

C[C@H]1[C@@H](OCc2cccc(CN3CCN(c4ccc(Cl)cc4)CC3)c2)O[C@@H]2OC3(C)CCC4[C@H](C)CC[C@@H]1[C@]42OO3 (single isomer, unassigned)
IC50 (Plasmodium falciparum [1]): 13.3 nM

C[C@H]1[C@@H](OCc2cccc(CN3CCN(c4ccc(F)cc4)CC3)c2)O[C@@H]2OC3(C)CCC4[C@H](C)CC[C@@H]1[C@]42OO3 (single isomer, unassigned)
IC50 (Plasmodium falciparum [2]): 12.6 nM
IC50 (Plasmodium falciparum [1]): 12.6 nM

C[C@H]1[C@@H](CCN2CCCCC2)O[C@@H]2OC3(C)CCC4[C@H](C)CC[C@@H]1[C@]42OO3 (single isomer, unassigned)
IC50 (Plasmodium falciparum [1]): 4.83 nM

C[C@H]1[C@@H](CCN2CCOCC2)O[C@@H]2OC3(C)CCC4[C@H](C)CC[C@@H]1[C@]42OO3 (single isomer, unassigned)
IC50 (Plasmodium falciparum [1]): 4.22 nM

C[C@H]1[C@@H](CCN2CCN(Cc3ccccc3)CC2)O[C@@H]2OC3(C)CCC4[C@H](C)CC[C@@H]1[C@]42OO3 (single isomer, unassigned)
ED90 (Mus musculus [3]): > 10 mg/kg
ED50 (Mus musculus [4]): < 10 mg/kg
IC50 (Plasmodium falciparum [1]): 4.22 nM

C[C@H]1[C@@H](OCc2ccc(CN3CCN(c4ccc([N+](=O)[O-])cc4)CC3)cc2)O[C@@H]2OC3(C)CCC4[C@H](C)CC[C@@H]1[C@]42OO3 (single isomer, unassigned)
IC50 (Plasmodium falciparum [1]): 138 nM

C[C@H]1[C@@H](CCN2CCN(c3cccc(C(F)(F)F)c3)CC2)O[C@@H]2OC3(C)CCC4[C@H](C)CC[C@@H]1[C@]42OO3 (single isomer, unassigned)
ED90 (Mus musculus [3]): < 10 mg/kg
ED50 (Mus musculus [4]): < 10 mg/kg
ED50 (Mus musculus [5]): 3.12 mg/kg
IC50 (Plasmodium falciparum [1]): 6.19 nM

C[C@H]1[C@@H](CCN2CCN(c3ccc(F)cc3)CC2)O[C@@H]2OC3(C)CCC4[C@H](C)CC[C@@H]1[C@]42OO3 (single isomer, unassigned)
ED90 (Mus musculus [3]): 10 mg/kg
ED50 (Mus musculus [4]): < 10 mg/kg
IC50 (Plasmodium falciparum [1]): 5.96 nM

C[C@H]1[C@@H](CCN2CCN(c3ccccc3)CC2)O[C@@H]2OC3(C)CCC4[C@H](C)CC[C@@H]1[C@]42OO3 (single isomer, unassigned)
ED90 (Mus musculus [3]): > 10 mg/kg
ED50 (Mus musculus [4]): < 10 mg/kg
IC50 (Plasmodium falciparum [1]): 3.15 nM

C[C@H]1[C@@H](CCN2CCN(c3ccc([N+](=O)[O-])cc3)CC2)O[C@@H]2OC3(C)CCC4[C@H](C)CC[C@@H]1[C@]42OO3 (single isomer, unassigned)
ED90 (Mus musculus [3]): > 10 mg/kg
ED50 (Mus musculus [4]): < 10 mg/kg
IC50 (Plasmodium falciparum [1]): 4.29 nM

C[C@H]1[C@@H](OCc2ccc(CN3CCN(c4ccccc4)CC3)cc2)O[C@@H]2OC3(C)CCC4[C@H](C)CC[C@@H]1[C@]42OO3 (single isomer, unassigned)
IC50 (Plasmodium falciparum [1]): 8.2 nM

C[C@H]1[C@@H](OCc2ccc(CN3CCN(c4ccc(F)cc4)CC3)cc2)O[C@@H]2OC3(C)CCC4[C@H](C)CC[C@@H]1[C@]42OO3 (single isomer, unassigned)
IC50 (Plasmodium falciparum [2]): 2.3 nM
IC50 (Plasmodium falciparum [1]): 6.3 nM

C[C@H]1[C@@H](OCc2ccc(CN3CCN(c4ccc(C(F)(F)F)cc4)CC3)cc2)O[C@@H]2OC3(C)CCC4[C@H](C)CC[C@@H]1[C@]42OO3 (single isomer, unassigned)
IC50 (Plasmodium falciparum [2]): 8.1 nM
IC50 (Plasmodium falciparum [1]): 12.5 nM

CO[C@H]1O[C@@H]2O[C@@]3(C)CC[C@H]4[C@H](C)CC[C@@H]([C@H]1C)[C@@]24OO3 [ARTEMETHER]
IC50 (Plasmodium falciparum [2]): 9.2 nM
IC50 (Plasmodium falciparum [1]): 6.5 nM
IC50 (Plasmodium falciparum [6]): 7.94 nM

C[C@@H]1CC[C@H]2[C@@H](C)C(=O)O[C@@H]3O[C@@]4(C)CC[C@@H]1[C@]32OO4 [ARTEMISININ]
IC50 (Plasmodium falciparum [1]): 12.5 nM

C[C@H]1[C@H](OC(=O)CCC(=O)[O-])O[C@@H]2O[C@@]3(C)CC[C@H]4[C@H](C)CC[C@@H]1[C@@]24OO3.[Na+] [SODIUM ARESUNATE]
ED90 (Mus musculus [3]): 100 mg/kg
ED50 (Mus musculus [4]): 1.6 mg/kg
